This is a sample that favours compounds with a hit; in the whole collection about 9.8% have one here.
Rad51 HR inh: human RAD51 strand exchange inhibitors, primary screen, biochemical, fluorescence; DNA repair protein RAD51 homolog 1 (Homo sapiens), Q06609; hRad51 DNA strand exchange, fluorescence dequenching; inhibition, % at 10 µM; 0.085% of 200,000 active; AID 1385, 2008;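 active = inhibition above 40% at the single screening dose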;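 note: 0% = DMSO control wells and 100% = blanks with heterologous ssDNA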
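System: human Rad51 nucleoprotein filaments preassembled on unlabelled ssDNA. Reagent: labelled 47-mer dsDNA for strand exchange. Schedule: 30-min compound preincubation and 15-min exchange, both room temperature. Measured by: FRET fluorescence dequenching, excitation 485 nm, emission 520 nm. Read-out: Fluorescence-based percent inhibition, control- and blank-normalised. Benchmarks: plate controls and plate blanks.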
PMI act satM6P: human PMI activators, high substrate, primary screen, biochemical, fluorescence intensity, near-saturating mannose 6-phosphate. Mannose-6-phosphate isomerase (Homo sapiens), P34949. coupled PMI enzyme assay, resazurin fluorescence, 20 min; stronger effect = higher value; 1 = untreated enzyme, 0 = substrate-free blank. activation factor at 20 µM. 0.34% of 190,000 active. AID 1216, 2008;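 active = activation factor of 2 or more at 20 µM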
Target sequence (P34949 whole entry, looked up): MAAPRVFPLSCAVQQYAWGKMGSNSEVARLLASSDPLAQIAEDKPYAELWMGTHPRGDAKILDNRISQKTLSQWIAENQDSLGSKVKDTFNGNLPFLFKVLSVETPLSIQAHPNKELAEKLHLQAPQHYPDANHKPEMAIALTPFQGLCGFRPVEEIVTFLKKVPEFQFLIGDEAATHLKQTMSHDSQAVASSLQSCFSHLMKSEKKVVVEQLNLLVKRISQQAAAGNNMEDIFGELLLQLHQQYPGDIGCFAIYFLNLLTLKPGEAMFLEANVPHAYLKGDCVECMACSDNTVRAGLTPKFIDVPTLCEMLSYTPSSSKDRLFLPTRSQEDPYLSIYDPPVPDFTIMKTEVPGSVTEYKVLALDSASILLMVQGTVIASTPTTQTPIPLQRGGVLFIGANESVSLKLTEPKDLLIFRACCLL
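Test system: human phosphomannose isomerase with PGI, G6PDH, diaphorase coupling enzymes; amount: 15 ng/mL PMI; incubation: enzyme reaction with compound 20 min at room temperature; technique: resorufin fluorescence (Ex 544/Em 590 nm) from resazurin via diaphorase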
L major viab: Leishmania major promastigote growth inhibition, primary screen; Leishmania major promastigotes, resazurin fluorescence viability; inhibition, % at 10 µM; 9% of 200,000 active; AID 1063, 2008; in the data active = inhibition above about 50%;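 note: promastigotes grown with compound for 44 hours at 28 °C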
PMI act: activators of human PMI, primary screen, biochemical, fluorescence intensity, near-Km mannose 6-phosphate. Mannose-6-phosphate isomerase (Homo sapiens), P34949. purified human PMI, coupled resazurin fluorescence, 20 min; stronger effect = higher value; 1 = vehicle control, 0 substrate-free wells. activation factor at 20 µM. 0.005% of 190,000 active;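 active = activation factor of 2 or more at 20 µM, relative to plate controls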
WT yeast gro inh: growth inhibition of WT strain, primary screen, mitochondrial fusion inhibitor project, WT and mutant strains, chemical genetic | mitochondrial fusion phenotypic screen | inhibition, % at 10 µM | 2.1% of 190,000 active; in the data active = inhibition above about 58%; tested in S. cerevisiae
m-calpain inh: inhibitors of pig calpain II, primary screen, biochemical, fluorogenic peptide substrate, 1536-well. inhibition, % at 16 µM. 0.37% of 220,000 active. purified calpain II, 30 min. AID 1236, 2008;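 active = inhibition above about 50%, limit read from the data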
Active calls of the source: *; nt = not tested or not shown; ! = not confirmed by another sample.

SMILES	Rad51 HR inh	PMI act satM6P	L major viab	PMI act	WT yeast gro inh	m-calpain inh
O=C(Cc1ccccc1)NNC(=O)Cc1ccccc1	-4	1.1	-1	1	-16	-1
O=S(=O)(CCSc1nc2ccccc2o1)c1nc2ccccc2s1	7	1	98*	0.9	13	-11
COc1cccc(C(=O)N/N=C(/c2ccccc2)c2ccccn2)c1	-4	1.2	100*	1.2	66*	1
COc1ccc(OCC(=O)Nc2cc(-c3nn(C)c(=O)c4ccccc34)ccc2N2CCOCC2)cc1	7	nt	nt	nt	nt	14
O=C(O)c1cccnc1SC1CC(=O)N(c2ccccc2)C1=O (stereo not drawn)	-1	nt	nt	nt	nt	-8
Cc1ncsc1C(=O)N1N=C2/C(=C/c3ccc(N4CCOCC4)cc3)CCCC2C1c1ccc(N2CCOCC2)cc1 (stereo not drawn)	-9	0.9	32	0.9	12	-122
Cc1c(NS(=O)(=O)c2ccc(N(C)C3CCCCC3)c([N+](=O)[O-])c2)c(=O)n(-c2ccccc2)n1C	nt	1	50*	1	12	-30
COc1ccc(CNn2c(-c3cccs3)nc3ccccc3c2=O)cc1OC	-2	0.9	26	0.9	-4	-8
Cc1cccc(C)c1NC(=O)CSc1nnc(C)n1CC1CCCO1 (stereo not drawn)	2	nt	-7	nt	-18	-16
CCN(/N=C/C=C/c1ccccc1)c1cc(=O)n(C)c(=O)[nH]1	-4	0.8	-4	0.8	-4	52*
CC1(C)CC2(CCO1)C(Nc1ccccc1)=NC(=S)N2CC(N)=O (stereo not drawn)	12	nt	nt	nt	nt	16
COCCN(Cc1cc2cc(C)ccc2n2nnnc12)C(=S)Nc1ccc(C)cc1	15	0.9	57*	0.9	-89	-109
COc1cccc(C2c3[nH]c4ccccc4c3CCN2Cc2cccn2-c2ncccn2)c1 (stereo not drawn)	15	0.8	11	0.9	17	-101
Cc1ccc(-c2cc(-c3ccccc3C)[nH]n2)c(O)c1	-8	1	32	0.9	65*	18
COc1cc(/C=C/C(=O)Nc2ccc(N3CCCCC3)c(S(=O)(=O)Nc3ccccc3Cl)c2)cc(OC)c1OC	-7	1	53*	0.8	9	-49
CCOC(=O)c1c(C)[nH]c(N=Nc2ccc(OC)cc2)c1C	nt	nt	nt	nt	nt	11
Cc1ccc(NC(=O)c2sc3nc(CCl)[nH]c(=O)c3c2C)c(C)c1	2	1	89*	1.1	-12	4
OC(C#CCN1CCCCC1)c1ccccc1 (stereo not drawn)	6	1	-10	0.9	-12	7
Cc1ccc(COc2ccc(/C=N/O)cc2)cc1	5	0.9	58*	1	-9	8
Oc1ccc(N2CCN(c3ncnc4sc(-c5ccccc5)cc34)CC2)cc1	-7	0.6	62*	0.8	43	-77
COc1ccc(CCNC(=O)C2CCN(Cc3nc(-c4ccccc4F)oc3C)CC2)cc1OC	-2	1	15	1	-23	-36
Cc1ccc(C)c2[nH]c(=O)c(CN(Cc3nnnn3C3CCCCC3)CC3CCCO3)cc12 (stereo not drawn)	-5	1.9	100*	1.7	-1	-20
COc1ccc(Cc2nnc(NS(=O)(=O)c3ccc(Cl)cc3)s2)cc1OC	-6	1	-8	1	-3	-6
Cc1cc(=O)[nH]c(N/N=C/c2ccccn2)n1	-2	1.2	99*	1	2	7
O=C(Cn1c(=O)n(-c2ccc(F)cc2)c(=O)c2sccc21)NC1CCCCC1	-2	1.1	1	1.1	-1	-25
SMILES	Rad51 HR inh	PMI act satM6P	L major viab	PMI act	WT yeast gro inh	m-calpain inh
Cc1cc(C)n2nc(C(F)(F)F)c(-c3ccccc3)c2n1	2	1	4	1	-6	-20
O=C(Nc1ccccc1C(=O)NCc1cccnc1)c1cccc([N+](=O)[O-])c1	21	0.9	4	0.9	3	-20
Cc1ccc(/C=C/C(=O)N2CCCC(C)C2)cc1 (stereo not drawn)	6	0.9	-6	0.9	-12	-5
O=C1/C(=C\c2ccc(O)c(O)c2)C(c2ccccc2)=NN1c1ccccc1	-6	0.8	99*	0.6	6	-13
COc1ccc(C(=O)Nc2c(C(C)(C)C)nn(C)c2C(C)(C)C)cc1	11	nt	nt	nt	nt	-2
COCCn1cc(C(=S)N2CCCCC2)c2ccccc21	13	1.1	10	1.1	28	5
COc1ccc(N(CC(=O)NCCC2=CCCCC2)S(=O)(=O)c2ccccc2)cc1	20	nt	nt	nt	nt	28
COc1cc(/C=N/NC(=O)COc2ccc(Cl)cc2)ccc1OS(=O)(=O)c1ccc(C)cc1	-3	0.8	99*	0.8	44	-94
CN(Cc1ccccc1)C(=O)c1cc2ccccc2o1	nt	0.9	-2	0.9	-19	-4
CCOCC(=O)Nc1cc(C(=O)Nc2ccc(F)cc2)ccc1Cl	4	1	-8	1	-9	-9
O=C(NCCCn1ccnc1)c1ccc(N2CCCCCC2)c([N+](=O)[O-])c1	4	0.9	90*	1	-12	8
CN(C1CCCC1)C1CCN(C(=O)CNC(=O)/C=C/c2cccc(C(F)(F)F)c2)CC1	17	1.1	76*	1	3	-2
COc1ccc(NC(=O)N2CCC(CO)(CC3CCCCO3)CC2)c(OC)c1 (stereo not drawn)	-17	nt	nt	nt	nt	25
O=[N+]([O-])c1ccccc1N/N=C\c1ccccc1Cl	2	0.8	-6	0.9	20	-11
Cc1c(NC(=O)C(C)OC(=O)C23CC4CC(CC(Br)(C4)C2)C3)c(=O)n(-c2ccccc2)n1C (stereo not drawn)	8	1.1	-3	1.1	-11	10
COc1cccc(N2CCN(C3C4CC5CC(C4)CC3C5)CC2)c1 (stereo not drawn)	-7	0.9	2	0.9	8	-10
CC1CCCCC1NCC#CCOc1ccc(Cl)cc1 (stereo not drawn)	nt	1.1	83*	1.1	20	23
Cc1ccc(-c2csc3nc4c5ccccc5c(NCCCN5CCOCC5)nn4c(=O)c23)cc1	6	1	101*	1	75*	-285
COc1ccccc1/C=C/CN1CCN(c2ccccc2)CC1	-1	0.9	9	0.9	-12	3
CN1CCN(CC(C)(C)NS(=O)(=O)c2ccc(Cl)cc2)CC1	8	1	94*	1	-2	0
Cc1c(Cl)cccc1NC(=S)N(Cc1cccs1)C1CCCC1	3	0.9	22	0.9	67*	28

From PubChem BioAssay
